≈ marks a conversion by molar mass, not a printed value.
Experiments:
Format in all cases: functional
[1] = tested on: Pseudomonas aeruginosa; assay: Antibacterial activity against Pseudomonas aeruginosa ATCC 27853 at 37 degC after 24 hrs by disc diffusion method
How it was run: (§1)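 Disc diffusion on nutrient agar. Plates were spread with 1–2 × […] c.f.u./ml inoculum (0.5 McFarland). Sterile 6.25 mm filter-paper discs were soaked in a known concentration of compound and placed on the agar. Plates were inverted and incubated 24 h at 37 °C. Inhibition zones (mm) were read against solvent and growth controls, with ciprofloxacin as reference.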

[2] = tested on: Trichophyton mentagrophytes; assay: Antifungal activity against Trichophyton mentagrophytes at 37 degC after 3 to 4 days by agar dilution method; settings: in the assay text read “agar diffusion method” for “agar dilution method”
How it was run: (§2)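 Agar well diffusion for fungi, compounds in DMSO. Sabouraud agar was adjusted to pH 5.7 and lawned with a saline spore suspension (a loopful in 3 ml). Plates were dried 1 h at 37 °C, then wells were punched. Incubation was 3–4 days at 37 °C, with controls in triplicate. Inhibition zones were measured against controls, with griseofulvin as standard.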

[3] = tested on: Klebsiella pneumoniae; assay: Antibacterial activity against Klebsiella pneumoniae ATCC 25922 at 37 degC after 24 hrs by disc diffusion method; how it was run: as §1
[4] = tested on: Candida albicans; assay: Antifungal activity against Candida albicans at 35 degC after 48 hrs
How it was run: (§3)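 Fungicidal endpoint (MFC). 0.1 ml from each broth-dilution tube was spread on agar plates and c.f.u. counted after 48 h at 35 °C. MFC was the lowest concentration killing 99.9% of the inoculum.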

[5] = tested on: Klebsiella pneumoniae; assay: Antibacterial activity against Klebsiella pneumoniae ATCC 25922 at 35 degC after 18 to 24 hrs; settings: recultured, in the assay text read “Klebsiella pneumoniae (recultured)” for “Klebsiella pneumoniae ATCC 25922”
How it was run: (§4)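 Bactericidal endpoint (MBC) taken from the broth-dilution MIC tubes. 0.1 ml from each tube was spread on agar plates and c.f.u. counted after 18–24 h. MBC was the lowest concentration completely killing the bacteria.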

[6] = tested on: Escherichia coli; assay: Antibacterial activity against Escherichia coli ATCC 25922 at 37 degC after 24 hrs by disc diffusion method; how it was run: as §1
[7] = tested on: Escherichia coli; assay: Antibacterial activity against Escherichia coli ATCC 25922 at 35 degC after 18 to 24 hrs; how it was run: as §4
[8] = tested on: Pseudomonas aeruginosa; assay: Antibacterial activity against Pseudomonas aeruginosa ATCC 27853 at 35 degC after 18 to 24 hrs; how it was run: as §4
[9] = tested on: Talaromyces marneffei; assay: Antifungal activity against Penicillium marneffei at 35 degC after 48 hrs; how it was run: as §3
[10] = tested on: Trichophyton mentagrophytes; assay: Antifungal activity against Trichophyton mentagrophytes at 35 degC after 48 hrs by broth dilution method
How it was run: (§5)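 Fungal MIC by broth dilution. Two-fold serial dilutions of compound in nutrient broth were inoculated with about 1.6 × 10⁴–6 × 10⁴ c.f.u./ml. Incubation was 48 h at 35 °C. MIC was the lowest concentration arresting fungal growth.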

[11] = tested on: Escherichia coli; assay: Antibacterial activity against Escherichia coli ATCC 25922 at 37 degC after 24 hrs by broth dilution method; settings: ATCC 25922, 24 h
How it was run: (§6)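 Broth dilution MIC. Nutrient broth held two-fold serial dilutions of compound and was inoculated with about 5 × 10⁵ c.f.u. of actively dividing bacteria. Cultures ran 24 h at 37 °C, with growth checked visually and spectrophotometrically. MIC was the lowest concentration arresting growth. Ciprofloxacin was the standard.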

[12] = tested on: Talaromyces marneffei; assay: Antifungal activity against Penicillium marneffei at 35 degC after 48 hrs by broth dilution method; how it was run: as §5
[13] = tested on: Trichophyton mentagrophytes; assay: Antifungal activity against Trichophyton mentagrophytes at 35 degC after 48 hrs; how it was run: as §3
[14] = tested on: Talaromyces marneffei; assay: Antifungal activity against Penicillium marneffei at 37 degC after 3 to 4 days by agar […] method; how it was run: as §2
[15] = tested on: Staphylococcus aureus; assay: Antibacterial activity against Staphylococcus aureus ATCC 25923 at 35 degC after 18 to 24 hrs; how it was run: as §4
[16] = tested on: Klebsiella pneumoniae; assay: Antibacterial activity against Klebsiella pneumoniae ATCC 25922 at 37 degC after 24 hrs by broth dilution method; settings: recultured, in the assay text read “Klebsiella pneumoniae (recultured)” for “Klebsiella pneumoniae ATCC 25922”; how it was run: as §6
[17] = tested on: Aspergillus fumigatus; assay: Antifungal activity against Aspergillus fumigatus at 37 degC after 3 to 4 days by agar […] method; how it was run: as §2
[18] = tested on: Staphylococcus aureus; assay: Antibacterial activity against Staphylococcus aureus ATCC 25923 at 37 degC after 24 hrs by disc diffusion method; how it was run: as §1
[19] = tested on: Pseudomonas aeruginosa; assay: Antibacterial activity against Pseudomonas aeruginosa ATCC 27853 at 37 degC after 24 hrs by broth dilution method; settings: ATCC 27853, 24 h; how it was run: as §6
[20] = tested on: Aspergillus fumigatus; assay: Antifungal activity against Aspergillus fumigatus at 35 degC after 48 hrs; how it was run: as §3
[21] = tested on: Aspergillus fumigatus; assay: Antifungal activity against Aspergillus fumigatus at 35 degC after 48 hrs by broth dilution method; how it was run: as §5
[22] = tested on: Candida albicans; assay: Antifungal activity against Candida albicans at 37 degC after 3 to 4 days by agar dilution method; how it was run: as §2
[23] = tested on: Staphylococcus aureus; assay: Antibacterial activity against Staphylococcus aureus ATCC 25923 at 37 degC after 24 hrs by broth dilution method; settings: ATCC 25923, 24 h; how it was run: as §6
[24] = tested on: Candida albicans; assay: Antifungal activity against Candida albicans at 35 degC after 48 hrs by broth dilution method; how it was run: as §5

Compound | inhibition zone (IZ) [1] [mm] | inhibition zone (IZ) [2] [mm] | MFC [4] [µg/mL] | MBC [5] [µg/mL] | MBC [7] [µg/mL] | MBC [8] [µg/mL] | MFC [9] [µg/mL] | MIC [10] [µg/mL] | MIC [11] [µg/mL] | MIC [12] [µg/mL] | MFC [13] [µg/mL] | MBC [15] [µg/mL] | MIC [16] [µg/mL] | inhibition zone (IZ) [17] [mm] | inhibition zone (IZ) [18] [mm] | MIC [19] [µg/mL] | MFC [20] [µg/mL] | MIC [21] [µg/mL] | MIC [23] [µg/mL] | MIC [24] [µg/mL] | further results
Cc1cc(Cl)ccc1OCc1nnc(-c2cc(-c3cc(F)c(Cl)cc3Cl)nc3ccccc23)o1 | 12 | 19 | > 100 | > 100 | > 100 | 50 (≈ 97.1 µM) | > 100 | 6.25 (≈ 12.1 µM) | > 100 | > 100 | 12.5 (≈ 24.3 µM) | 25 (≈ 48.6 µM) | > 100 | 12 | 17 | 12.5 (≈ 24.3 µM) | 50 (≈ 97.1 µM) | 12.5 (≈ 24.3 µM) | 6.25 (≈ 12.1 µM) | > 100 | Activity [3]: >100 µg/mL; Activity [6]: >100 µg/mL; Activity [14]: >100 µg/mL; Activity ([22]; in the assay text read “agar diffusion method” for “agar dilution method”): >100 µg/mL
Fc1cc(-c2nnc(COc3ccccc3Cl)o2)c(Cl)cc1Cl | 15 | 12 | 50 (≈ 134 µM) | 50 (≈ 134 µM) | 12.5 (≈ 33.5 µM) | 25 (≈ 66.9 µM) | > 100 | 12.5 (≈ 33.5 µM) | 6.25 (≈ 16.7 µM) | > 100 | 50 (≈ 134 µM) | 50 (≈ 134 µM) | 25 (≈ 66.9 µM) | 19 | 15 | 12.5 (≈ 33.5 µM) | 12.5 (≈ 33.5 µM) | 6.25 (≈ 16.7 µM) | 12.5 (≈ 33.5 µM) | 25 (≈ 66.9 µM) | inhibition zone (IZ) [3]: 12 mm; inhibition zone (IZ) [6]: 18 mm; Activity [14]: >100 µg/mL; inhibition zone (IZ) [22]: 10 mm
Cc1ccc(OCc2nnc(-c3cc(F)c(Cl)cc3Cl)o2)cc1 | 32 | 24 | 6.25 (≈ 17.7 µM) | 25 (≈ 70.8 µM) | 6.25 (≈ 17.7 µM) | 12.5 (≈ 35.4 µM) | 12.5 (≈ 35.4 µM) | 6.25 (≈ 17.7 µM) | 6.25 (≈ 17.7 µM) | 6.25 (≈ 17.7 µM) | 6.25 (≈ 17.7 µM) | 12.5 (≈ 35.4 µM) | 12.5 (≈ 35.4 µM) | 26 | 22 | 6.25 (≈ 17.7 µM) | 12.5 (≈ 35.4 µM) | 6.25 (≈ 17.7 µM) | 6.25 (≈ 17.7 µM) | 6.25 (≈ 17.7 µM) | inhibition zone (IZ) [3]: 18 mm; inhibition zone (IZ) [6]: 25 mm; inhibition zone (IZ) [14]: 18 mm; inhibition zone (IZ) [22]: 27 mm
Fc1cc(-c2cc(-c3nnc(COc4ccccc4Cl)o3)c3ccccc3n2)c(Cl)cc1Cl | 22 |  | 12.5 (≈ 25 µM) | 100 (≈ 200 µM) | 50 (≈ 99.9 µM) | 50 (≈ 99.9 µM) | 25 (≈ 49.9 µM) | > 100 | 6.25 (≈ 12.5 µM) | 12.5 (≈ 25 µM) | > 100 | > 100 | 25 (≈ 49.9 µM) |  |  | 25 (≈ 49.9 µM) | > 100 | > 100 | > 100 | 6.25 (≈ 12.5 µM) | Activity [2]: >100 µg/mL; Activity [3]: >100 µg/mL; inhibition zone (IZ) [6]: 20 mm; inhibition zone (IZ) [14]: 12 mm; Activity [17]: >100 µg/mL; Activity [18]: >100 µg/mL; inhibition zone (IZ) [22]: 20 mm

Source: ChEMBL document CHEMBL1149771, “Antimicrobial studies of 2,4-dichloro-5-fluorophenyl containing oxadiazoles” (2008)
